High-throughput results: PubChem, several laboratories
SMARCA2 act – SMARCA2 (BRM) function activators, primary screen, cell-based, luminescence, high throughput. MG213 cells, MMTV-luciferase reporter, dexamethasone, overnight. activation, % at 9.1 µM. 370,000 tested, 1% active; in the data active means activation above about 7.8%;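 further: 0% = vehicle wells and 100% = reference activator wells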
ARFGAP1 inh – inhibitors of rat ARFGAP1 GAP activity, primary screen, biochemical, fluorescence polarization, GDP tracer; 360,000 tested, 0.26% active; inhibition, % at 16.5 µM; AID 651572, 2012; Arfgap1-stimulated ARF1 GTP hydrolysis, GDP FP detection;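 active means inhibition above a per-plate limit, mean inhibition of low control wells plus 3 SD, cut at about 25% in these data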;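 further: 0% = DMSO wells with enzyme and 100% = wells lacking Arfgap1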
Target sequence (Q62848 1-136 limits assumed): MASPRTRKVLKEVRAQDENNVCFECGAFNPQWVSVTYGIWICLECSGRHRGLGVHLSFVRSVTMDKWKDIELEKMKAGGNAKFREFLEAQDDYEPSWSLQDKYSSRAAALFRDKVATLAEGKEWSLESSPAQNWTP
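Repeats: one replicate per compound; assay system: rat Arfgap1 catalytic domain, aa 1-136; times: enzyme reaction 120 min at 25 °C after 20 min preincubation; detection: FP of antibody-bound GDP Alexa 633 tracer, ex 620/em 688 nm; benchmarks: high control wells lacking Arfgap1, low control full reaction with DMSO; reagent: human ARF1(Δ1-17)-GTP substrate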
esBAF inh – Bmi1 luciferase reporter increase in mESCs, primary screen, esBAF inhibitor project, mouse ES cells, Bmi1 luciferase knock-in, single point. reporter increase, % at 12.5 µM. 24 h; 100% = twice the neutral-well signal. 350,000 tested, 2% active; in the data active means activation above about 40%; inconclusive means no clear call, values can overlap the other calls;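 further: 0% = median of the plate's neutral control wells and 100% = double that signal; a rise in the Bmi1 reporter signal indicates esBAF inhibition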
ASAP1 GAP inh – inhibitors of human ASAP1 ArfGAP activity, primary screen, biochemical, fluorescence polarization; inhibition, % at 16.5 µM; 360,000 tested, 0.19% active; ASAP1-stimulated ARF1 GTP hydrolysis, GDP FP detection; in the data active means inhibition above about 25%;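 further: 0% = vehicle with enzyme and substrate and 100% = no enzyme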
Target sequence (Q9ULH1 325-724 limits assumed): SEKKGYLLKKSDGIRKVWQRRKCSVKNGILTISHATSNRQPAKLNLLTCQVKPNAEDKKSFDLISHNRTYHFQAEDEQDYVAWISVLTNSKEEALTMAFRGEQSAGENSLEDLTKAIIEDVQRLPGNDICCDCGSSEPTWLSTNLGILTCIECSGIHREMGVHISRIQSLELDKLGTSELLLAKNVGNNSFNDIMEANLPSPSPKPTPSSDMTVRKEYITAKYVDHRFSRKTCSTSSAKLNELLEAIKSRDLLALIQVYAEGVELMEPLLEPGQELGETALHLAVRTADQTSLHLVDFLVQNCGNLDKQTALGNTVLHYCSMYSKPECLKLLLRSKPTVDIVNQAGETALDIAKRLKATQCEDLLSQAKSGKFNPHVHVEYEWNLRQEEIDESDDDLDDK
SMARCA2 conf – SMARCA2 (BRM) function activators, confirmation, cell-based, luminescence, triplicate; shares compounds with SMARCA2 act; MG213 cells, MMTV-luciferase with dexamethasone, overnight; MG213 cells expressing E1A, Rb sequestered; DMSO wells 0%, reference activator 100%; activation, % at 9.1 µM; 3,500 tested, 30% active;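 active means activation above its plate's cutoff, the mean activation of tested wells plus 3 SD, cut at about 7.9% in these data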
VP16 Luc act – GAL4-VP16 luciferase reporter activation, counter-screen for SMARCA2 (BRM) activator project, cell-based, pG5luc, luminescence, high throughput | activation, % at 9.1 µM | shares compounds with SMARCA2 act | HEK293 GAL4-VP16 pG5luc reporter; scaled: DMSO wells 0%, SAHA wells 100% | 3,500 tested, 41% active;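 active means activation above the solvent-only control well mean plus 3 SD, averaged across control plates, cut at about 5.2% in these data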
* hit, by the source's call; ? = inconclusive; . = no result given. The list is not random: actives were taken first. Their share in the collection is about 2.6%.

SMILES | SMARCA2 act | ARFGAP1 inh | esBAF inh | ASAP1 GAP inh | SMARCA2 conf | VP16 Luc act
Cc1ccc(NCCC(=O)c2cccc([N+](=O)[O-])c2)c(C)c1 | 8.6* | 3.4 | ? | 9.0 | 7.4 | 3.4
O=C(N/N=C1/CC2C=CCC12)c1ccco1 (stereo not drawn) | 8.9* | 12.9 | . | -1.9 | 2.4 | 1.4
CCN(CC)c1ccc(Nc2cc3n(c(=O)n2)CCc2cc(OC)c(OC)cc2-3)cc1 | 14.5* | 3.0 | . | -2.0 | 18.1* | 2.6
Nc1ccc2c(c1)C(=O)c1ccccc1C2=O | 11.7* | -8.8 | 69.2* | 14.0 | 9.1* | 9.0*
O=C(CCN1CCCCC1)NCC[C@H]1CC[C@H](NS(=O)(=O)c2cccc(F)c2)[C@H](CO)O1 | . | . | 3.8 | . | . | .
O=C(N/N=C/c1ccccc1)c1ccco1 | 2.1 | 6.4 | 30.0 | -3.2 | . | .
CCS(=O)(=O)c1ccc(O)c(NC(=O)COc2ccc(OC)cc2)c1 | 8.1* | 10.9 | -3.6 | -6.0 | -1.8 | -1.3
C/C(N)=C(/C#N)C(=O)CSc1nnc(Nc2cccc(C)c2)s1 | 8.3* | -0.7 | 60.0* | -2.9 | 6.7 | 6.2*
CN(CCO)c1c2c(nc3cc(-c4cccc(F)c4)nn13)CCCC2 | 13.4* | -3.0 | -14.0 | -14.7 | 11.2* | 18.4*
CSc1nsc(SCC(=O)Nc2ccc(C(C)=O)cc2)n1 | 13.1* | 1.9 | 47.7* | 2.2 | 5.3 | 10.3*
O=C(NC1CCCC1)[C@@H]1[C@@H](CO)[C@@H]2Cn3c(ccc(-c4cccnc4)c3=O)[C@@H]2N1CCc1ccccc1 | . | . | 3.4 | . | . | .
CCNC(=O)[C@H]1[C@H](CO)[C@H]2Cn3c(ccc(-c4ccccc4)c3=O)[C@H]2N1Cc1ccc2c(c1)OCO2 | . | . | 3.6 | . | . | .
Fc1ccc(-c2cnc(-c3cccs3)o2)cc1 | 9.2* | 2.2 | -11.8 | -8.1 | 10.2* | 5.4*
Cc1ccc(NC(=O)NC(=O)CN2CCN(c3ccc(O)cc3)CC2)c(C)c1 | -5.0 | 9.8 | 6.6 | 3.0 | . | .
O=S(=O)(N[C@H]1CC[C@H](CCn2cc(-c3cccc(F)c3)nn2)O[C@H]1CO)c1ccc(F)cc1 | . | . | 6.1 | . | . | .
Nc1cccc(C(=O)OCC(=O)Nc2cccc3c2C(=O)c2ccccc2C3=O)c1 | 6.7 | 5.1 | . | -8.6 | . | .
COc1ccc(C2CC(=O)c3ccccc3O2)cc1 (stereo not drawn) | 8.6* | -1.9 | 60.7* | -4.3 | 7.6 | 3.1
COc1ccc(-c2noc(CSc3nc4ccccc4c(=O)n3-c3ccc(C)cc3)n2)cc1 | 12.2* | 8.2 | -5.8 | -0.1 | -3.6 | 0.4
COCC(=O)Nc1ccc2c(c1)OC[C@H](C)N(C(=O)Cc1ccccn1)C[C@@H](C)[C@H](OC)CN(C)C2=O | . | . | 7.2 | . | . | .
Cc1ccc(NC(=O)c2cc(-n3cnnc3)ccc2Cl)cc1 | 3.3 | 13.8 | 3.0 | 9.9 | . | .
Cc1c(/C=N\NC(=O)c2cccc(F)c2)cnn1C | 0.1 | 7.8 | . | 0.0 | . | .
CC(=O)NCCCC(=O)NC(CCC(=O)OCc1ccccc1)C(=O)OCc1ccccc1 (stereo not drawn) | 8.0* | 12.7 | -2.9 | 7.6 | -2.6 | 0.7
O=C(COc1ccc(Br)cc1Br)NNC(=O)c1cccs1 | 10.5* | 12.1 | 33.9 | 2.2 | 6.7 | 8.8*
C[C@H]1CN([C@@H](C)CO)S(=O)(=O)c2ccc(C#Cc3ccccc3F)cc2O[C@H]1CN(C)CC1CC1 | . | . | -9.3 | . | . | .
O=C(N/N=C/C(Br)=C/c1ccccc1)C1CC1 | 9.6* | 7.9 | . | 2.2 | 10.0* | 5.6*
SMILES | SMARCA2 act | ARFGAP1 inh | esBAF inh | ASAP1 GAP inh | SMARCA2 conf | VP16 Luc act
Cc1ccc(-c2nn(-c3ccc(F)cc3)cc2C(=O)N2CCN(C3CCS(=O)(=O)C3)CC2)cc1 (stereo not drawn) | 9.5* | 3.8 | 0.6 | 6.9 | 4.3 | 1.9
C[C@H]1CN([C@@H](C)CO)C(=O)c2cc(C3=CCCC3)cnc2O[C@H]1CN(C)C(=O)NC1CCCC1 | . | . | -1.8 | . | . | .
C[C@@H]1CN([C@H](C)CO)C(=O)c2cc(NC(=O)CCCN(C)C)ccc2O[C@@H]1CN(C)C(=O)NC1CCCCC1 | . | . | -3.6 | . | . | .
Cc1cc(OCc2cn3cccnc3n2)ccc1Cl | 8.4* | 6.7 | . | 1.0 | 8.5* | 5.6*
CCCCNCc1nc2ccccc2c(=O)[nH]1 | 5.2 | 19.1 | . | 8.8 | . | .
O=C(NN=Cc1ccc2c(c1)OCO2)c1ccccc1 | 11.4* | 13.1 | 7.6 | -3.9 | 8.7* | 8.4*
COc1ccc(-n2sc3ccccc3c2=O)cc1 | 13.1* | 11.4 | -1.1 | 6.4 | 15.0* | 3.0
O=C(NCC[C@H]1CC[C@H](NC(=O)C2CCOCC2)[C@@H](CO)O1)Nc1ccc(Cl)cc1 | . | . | 3.4 | . | . | .
CC(C)(C)OC(=O)N1CCC(CNC(=O)c2ccccc2)CC1 | 8.8* | 2.7 | . | 0.2 | -0.8 | 1.5
COc1ccc(NS(=O)(=O)/C=C/c2ccccc2)cc1 | 8.6* | -3.6 | . | 1.8 | -1.9 | 1.5
Cc1c(-c2ccccc2)[nH]n2c(=O)c3c(nc12)CCCC3 | 5.1 | 4.8 | . | 16.1 | . | .
CN1CCN(C(=O)C[C@@H]2CC[C@@H]3[C@H](COC[C@@H](O)CN3C(=O)Nc3ccc(F)cc3)O2)CC1 | . | . | 1.9 | . | . | .
O=C(Cn1cc(/C=C\[N+](=O)[O-])c2ccccc21)Nc1ccccc1 | 17.0* | -5.5 | -0.8 | -11.0 | 10.0* | 0.8
CCc1nnc2n1N=C(c1ccc(OC)cc1)CS2 | -1.2 | -2.7 | -6.5 | -7.0 | . | .
Cc1nc(-c2cc(C#N)c(Sc3ccc(Cl)cc3Cl)nc2C)cs1 | 10.2* | -2.6 | -2.5 | 5.4 | -1.3 | 0.4
O=c1c2ccccc2nc2c3ccccc3c(NCc3ccco3)nn12 | 12.6* | 6.2 | . | 2.9 | 10.1* | 0.6
CO[C@@H]1CN(C)C(=O)c2ccc(NS(=O)(=O)c3cn(C)cn3)cc2OC[C@@H](C)N(CCC(F)(F)F)C[C@H]1C | . | . | -4.2 | . | . | .
C[C@@H]1CN([C@H](C)CO)C(=O)Cc2cc(NC(=O)CCN3CCOCC3)ccc2O[C@H]1CN(C)S(=O)(=O)c1cccs1 | . | . | -0.9 | . | . | .
C[C@@H]1CN([C@H](C)CO)C(=O)c2cc(NC(=O)Cn3cnnn3)ccc2O[C@H]1CN(C)Cc1ccc(C(=O)O)cc1 | . | . | 6.3 | . | . | .
O=C(COC(=O)Cc1ccc(S(=O)(=O)N2CCOCC2)s1)Nc1ccccc1 | 8.1* | -8.7 | -1.4 | -4.1 | 2.2 | 0.7
CNC[C@@H]1Oc2ccc(N)cc2C(=O)N([C@H](C)CO)C[C@H]1C | . | . | -1.2 | . | . | .
C/C=C/c1ccc([C@@H]2[C@@H](CN(C)C(=O)CC)N(C(=O)NC(C)C)[C@H]2CO)cc1 | . | . | -1.6 | . | . | .
COc1ccccc1N1CCN(C(=O)c2cc(-c3ccccc3)on2)CC1 | -1.9 | -7.7 | 9.8 | 3.9 | . | .
